From PubChem BioAssay
Calls of active or inactive are those of the source.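 Rule for the calls, unless noted: active = viability at or under a set limit in both replicates, limit being median viability minus 3 SD (cut at about 48% in these data, passing the limit was not always enough); inconclusive = at or under the limit in just one replicate; inactive = at or above the limit in both replicates.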

Columns and labels:
[1] = SK-BR-3 cell growth inhibitors, pilot screen, 24 h, human (AID 572;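 active = viability at or below 10% of carrier control in both of two separate runs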;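 note: compound exposure lasted between 18 and 24 h rather than exactly 24 h; 100% = carrier-treated control wells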); conditions: SK-BR-3 viability, CellTiter-Glo luminescence, at 10 µM, stronger effect = lower value
[2] = HUVEC growth inhibition – cell-based, human, primary screen (AID 575;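 active = viability at or below 30% in both replicate assays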;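 note: 100% = median of untreated cell wells with 0.1% DMSO on each plate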); conditions: HUVEC proliferation, CellTiter-Glo luminescence, 72 h; at 10 µM; stronger effect = lower value
In short: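 material = primary HUVEC, no more than 12 passages | input = 1250 cells per well | controls = vehicle and MePR control wells | measured by = CTG luminescence | times = 72 h compound incubation | format = collagen-coated 384-well format | read-out = % viability vs DMSO wells | doses = single 10 µM dose, 0.1% DMSO, from 5x medium stock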

[3] = growth inhibitors of H69AR lung tumor, primary screen, human, duplicate replicates (AID 580); conditions: H69AR lung tumor cells viability, ATP luminescence, 72 h; at 10 µM; stronger effect = lower value;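 note: 100% = mean luminescence of untreated wells and 0% = no signal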
[4] = reversal of MRP1-mediated doxorubicin resistance, pilot screen, H69AR cells, doxorubicin co-treatment (AID 601;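 active = viability loss from added drug above about 55%, and viability with drug at most 40%, in both replicates, limit read from the data, passing the limit was not always enough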); conditions: CellTiter-Glo, 72 h, at 10 µM; for differential viability (reversal): stronger effect = higher value
[5] = 384-well plate pilot, post-Golgi transport modulator project, inhibition of yeast transport mutant growth (AID 636; in the data active = inhibition above about 31%); conditions: absorbance 615 nm, about 18 h, stronger effect = higher value
[6] = growth suppression of yeast trafficking mutant, preliminary HTS, modulators of trafficking downstream of Golgi apparatus project, 1536-format plate, OD 615 nm (AID 637; in the data active = inhibition above about 30%); conditions: yeast transport mutant growth, absorbance 615 nm, 18 h; stronger effect = higher value
[7] = H69AR cells + 2 uM doxorubicin, measured here: viability with 2 uM doxorubicin, stronger effect = lower value
[8] = H69AR cells, compound alone cytotoxicity

For CCc1nnc(NC(=O)CSc2nc(-c3ccc(OC)cc3)ns2)s1, the viability [1] was 110% (inactive), the viability [2] was 101% (inactive) and the viability [3] was 93.1% (inactive). For the same compound, the differential viability (reversal) ([4]; H69AR cells + 2 uM doxorubicin) was -0.64% (inactive), the viability [4, 7] was 93.7% and the viability [4, 8] was 93.1%. For the same compound, the inhibition [5] was -5.07% (inactive) and the inhibition [6] was 0.91% (inactive).

With CC(=O)Nc1cc(NC(C)=O)cc(C(=O)OCC(=O)N2CC(C)OC(C)C2)c1 (centres undefined) the viability [1] was 94% (inactive), the viability [2] was 99.9% (inactive) and the viability [3] was 102% (inactive). For the same compound, the differential viability (reversal) ([4]; H69AR cells + 2 uM doxorubicin) was 8.29% (inactive), the viability [4, 7] was 94.1% and the viability [4, 8] was 102%. The inhibition [5] was -6.62% (inactive) and the inhibition [6] was -3.64% (inactive).

With CCc1c(C)nc2ncnn2c1NCCc1ccc(OC)c(OC)c1 the viability [1] was 64% (inactive), the viability [2] was 103% (inactive) and the viability [3] was 80.6% (inactive). For the same compound, the differential viability (reversal) ([4]; H69AR cells + 2 uM doxorubicin) was -0.53% (inactive), the viability [4, 7] was 81.1% and the viability [4, 8] was 80.6%. For the same compound, the inhibition [5] was -7.03% (inactive) and the inhibition [6] was -0.18% (inactive).

With O=C(Nc1ccccc1-c1ccccc1)NC1CCN(C(=O)N2CCOCC2)CC1 the viability [1] was 108% (inactive), the viability [2] was 95.9% (inactive) and the viability [3] was 103% (inactive). For the same compound, the differential viability (reversal) ([4]; H69AR cells + 2 uM doxorubicin) was 3.68% (inactive), the viability [4, 7] was 99.5% and the viability [4, 8] was 103%. For the same compound, the inhibition [5] was -3.29% (inactive) and the inhibition [6] was 4.03% (inactive).

For C=CCNc1nnc(SC2CC(=O)N(c3ccc(OC)cc3)C2=O)s1 (centres undefined), the viability [1] was 107% (inactive), the viability [2] was 108% (inactive) and the viability [3] was 103% (inactive). The differential viability (reversal) ([4]; H69AR cells + 2 uM doxorubicin) was -8.79% (inactive), the viability [4, 7] was 111% and the viability [4, 8] was 103%. For the same compound, the inhibition [5] was -1.92% (inactive) and the inhibition [6] was 0.73% (inactive).

For Cc1cc(=O)n2nc(N3CCCC(C(=O)N4CCN(C)CC4)C3)sc2n1 (centres undefined), the viability [1] was 110% (inactive), the viability [2] was 101% (inactive) and the viability [3] was 95.7% (inactive). The differential viability (reversal) ([4]; H69AR cells + 2 uM doxorubicin) was 7.05% (inactive), the viability [4, 7] was 88.7% and the viability [4, 8] was 95.7%. The inhibition [5] was -5.81% (inactive) and the inhibition [6] was -5.09% (inactive).

In the case of Cc1nc(NC(=O)c2csc3ccccc23)sc1C, the viability [1] is reported as 100% (inactive), the viability [2] is reported as 83% (inactive) and the viability [3] is reported as 78.2% (inactive). For the same compound, the differential viability (reversal) ([4]; H69AR cells + 2 uM doxorubicin) was -3.3% (inactive), the viability [4, 7] was 81.5% and the viability [4, 8] was 78.2%. The inhibition [5] was 3.84% (inactive) and the inhibition [6] was -2.74% (inactive).

With O=C(O)c1ccccc1Nc1cccc(C(F)(F)F)c1 the viability [1] was 135% (inactive), the viability [2] was 69.6% (inactive) and the viability [3] was 88.6% (inactive). For the same compound, the differential viability (reversal) ([4]; H69AR cells + 2 uM doxorubicin) was 11.3% (inactive), the viability [4, 7] was 77.3% and the viability [4, 8] was 88.6%. For the same compound, the inhibition [5] was -1.3% (inactive) and the inhibition [6] was 2% (inactive).

In the case of Cc1ccc(-c2nc3cc(NC(=O)C(C)C)ccc3o2)cc1C, the viability [1] is reported as 80% (inactive), the viability [2] is reported as 51.8% (inactive) and the viability [3] is reported as 72.9% (inactive). For the same compound, the differential viability (reversal) ([4]; H69AR cells + 2 uM doxorubicin) was 2.97% (inactive), the viability [4, 7] was 69.9% and the viability [4, 8] was 72.9%. For the same compound, the inhibition [5] was -4.66% (inactive) and the inhibition [6] was -8.55% (inactive).

In the case of CC1Oc2ccccc2N(CC(=O)NCc2cccs2)C1=O (centres undefined), the viability [1] is reported as 77% (inactive), the viability [2] is reported as 98.8% (inactive) and the viability [3] is reported as 108% (inactive). The differential viability (reversal) ([4]; H69AR cells + 2 uM doxorubicin) was 13.8% (inactive), the viability [4, 7] was 94.5% and the viability [4, 8] was 108%. For the same compound, the inhibition [5] was -6.71% (inactive) and the inhibition [6] was -0.91% (inactive).

In the case of CC(=O)[C@@]1(O)CC[C@H]2[C@@H]3C[C@H](C)C4=CC(=O)C=C[C@]4(C)[C@@]3(F)[C@@H](O)C[C@@]21C, the viability [1] is reported as 100% (inactive), the viability [2] is reported as 92.3% (inactive) and the viability [3] is reported as 93.2% (inactive). The differential viability (reversal) ([4]; H69AR cells + 2 uM doxorubicin) was -9.97% (inactive), the viability [4, 7] was 103% and the viability [4, 8] was 93.2%. The inhibition [5] was -0.91% (inactive) and the inhibition [6] was 7.83% (inactive).

With COc1cccc(-c2cc(C(=O)Nc3c(C)nn(Cc4ccccc4)c3C)no2)c1 the viability [1] was 158% (inactive), the viability [2] was 82.6% (inactive) and the viability [3] was 98.2% (inactive). The differential viability (reversal) ([4]; H69AR cells + 2 uM doxorubicin) was 8.66% (inactive), the viability [4, 7] was 89.5% and the viability [4, 8] was 98.2%. The inhibition [5] was -5.81% (inactive) and the inhibition [6] was -7.33% (inactive).

With CCN1C(=O)CC(N2CCC(Nc3ccc(F)cc3)CC2)C1=O (centres undefined) the viability [1] was 78% (inactive), the viability [2] was 93.5% (inactive) and the viability [3] was 92.3% (inactive). The differential viability (reversal) ([4]; H69AR cells + 2 uM doxorubicin) was 1.94% (inactive), the viability [4, 7] was 90.3% and the viability [4, 8] was 92.3%. The inhibition [5] was -0.65% (inactive) and the inhibition [6] was -0.98% (inactive).

For CN(CC(=O)Nc1cccnc1)S(=O)(=O)c1cc(Cl)ccc1Cl, the viability [1] was 104% (inactive), the viability [2] was 105% (inactive) and the viability [3] was 91.7% (inactive). The differential viability (reversal) ([4]; H69AR cells + 2 uM doxorubicin) was -7.51% (inactive), the viability [4, 7] was 99.2% and the viability [4, 8] was 91.7%. The inhibition [5] was -0.14% (inactive) and the inhibition [6] was 6.73% (inactive).

In the case of NC(=O)C1CCN(C(=S)c2cccs2)CC1, the viability [1] is reported as 77% (inactive), the viability [2] is reported as 102% (inactive) and the viability [3] is reported as 96.1% (inactive). For the same compound, the differential viability (reversal) ([4]; H69AR cells + 2 uM doxorubicin) was 11.5% (inactive), the viability [4, 7] was 84.7% and the viability [4, 8] was 96.1%. The inhibition [5] was -8.49% (inactive) and the inhibition [6] was 3.39% (inactive).

With CCN(CCO)C(=O)CC(c1ccccc1)c1cc(Br)ccc1O (centres undefined) the viability [1] was 101% (inactive), the viability [2] was 101% (inactive) and the viability [3] was 93.8% (inactive). The differential viability (reversal) ([4]; H69AR cells + 2 uM doxorubicin) was -3.22% (inactive), the viability [4, 7] was 97% and the viability [4, 8] was 93.8%. The inhibition [5] was -2.3% (inactive) and the inhibition [6] was -3.09% (inactive).

In the case of CSCCC(NC(=O)CCN1C(=O)c2ccccc2C1=O)C(=O)O (centres undefined), the viability [1] is reported as 85% (inactive), the viability [2] is reported as 101% (inactive) and the viability [3] is reported as 98.5% (inactive). For the same compound, the differential viability (reversal) ([4]; H69AR cells + 2 uM doxorubicin) was 13.8% (inactive), the viability [4, 7] was 84.7% and the viability [4, 8] was 98.5%. For the same compound, the inhibition [5] was -3.01% (inactive) and the inhibition [6] was 6.73% (inactive).

In the case of COc1ccccc1N(CC(=O)NC1CCCC1)C(=O)CCC(=O)Nc1cc(C)on1, the viability [1] is reported as 98% (inactive), the viability [2] is reported as 102% (inactive) and the viability [3] is reported as 85.3% (inactive). The differential viability (reversal) ([4]; H69AR cells + 2 uM doxorubicin) was -1.76% (inactive), the viability [4, 7] was 87.1% and the viability [4, 8] was 85.3%. The inhibition [5] was -2% (inactive) and the inhibition [6] was 9.82% (inactive).
